Measurements as given in ChEMBL document CHEMBL3120102, “Structure-based design, synthesis and biological evaluation of novel anthra[1,2-d]imidazole-6,11-dione homologues as potential antitumor agents” (2013).

Columns and labels:
[1] = system: SK-MEL-2; assay: Cytotoxicity against human SK-MEL-2 cells assessed as cell growth at 10 uM after 48 hrs by SRB assay; assay type: functional; conditions: SK-MEL-2, 48 h, read-out: Activity
Method in brief: (§1)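 First stage of the NCI 60 human tumour cell line screen: a single dose is tested against every line. Cell growth is read as cellular protein by sulforhodamine B colorimetry after 48 h of drug exposure, with reference to a time-zero control and to untreated plates.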

[2] = system: IGROV-1; assay: Cytotoxicity against human IGROV1 cells assessed as cell growth at 10 uM after 48 hrs by SRB assay; assay type: functional; conditions: IGROV-1, 48 h, read-out: Activity
[3] = system: DU-145; assay: Cytotoxicity against human DU145 cells assessed as cell growth at 10 uM after 48 hrs by SRB assay; assay type: functional; conditions: DU-145, 48 h, read-out: Activity
Method in brief: (§2)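 NCI 60-cell-line screen, first stage: compound at a single dose of […] (unit as printed) for 48 h. Cellular protein was measured by sulforhodamine B colorimetry. Growth was determined using a time-zero cell control and plates not exposed to drug.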

[4] = system: SNB-19; assay: Cytotoxicity against human SNB19 cells assessed as cell growth at 10 uM after 48 hrs by SRB assay; assay type: functional; conditions: SNB-19, 48 h, read-out: Activity
Method in brief: (§3)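 First stage of the NCI 60 human tumour cell line screen, with each compound tested at a single dose of 10. Cellular protein measured by sulforhodamine B colorimetry after 48 h drug exposure. Growth is calculated against a time-zero cell control and against plates not exposed to drug.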

[5] = system: SF-295; assay: Cytotoxicity against human SF295 cells assessed as cell growth at 10 uM after 48 hrs by SRB assay; assay type: functional; conditions: SF-295, 48 h, read-out: Activity; method in brief: as §1
[6] = system: MDA-MB-231; assay: Cytotoxicity against human MDA-MB-231 cells assessed as cell growth at 10 uM after 48 hrs by SRB assay; assay type: functional; conditions: MDA-MB-231, 48 h, read-out: Activity; method in brief: as §1
[7] = system: HOP-62; assay: Cytotoxicity against human HOP62 cells assessed as cell growth at 10 uM after 48 hrs by SRB assay; assay type: functional; conditions: HOP-62, 48 h, read-out: Activity; method in brief: as §2
[8] = system: SW-620; assay: Cytotoxicity against human SW620 cells assessed as cell growth at 10 uM after 48 hrs by SRB assay; assay type: functional; conditions: SW-620, 48 h, read-out: Activity; method in brief: as §3
[9] = system: RPMI-8226; assay: Cytotoxicity against human RPMI8226 cells assessed as cell growth at 10 uM after 48 hrs by SRB assay; assay type: functional; conditions: RPMI-8226, 48 h, read-out: Activity; method in brief: as §1
[10] = system: M14; assay: Cytotoxicity against human M14 cells assessed as cell growth at 10 uM after 48 hrs by SRB assay; assay type: functional; conditions: M14, 48 h, read-out: Activity; method in brief: as §2
[11] = system: KM12; assay: Cytotoxicity against human KM12 cells assessed as cell growth at 10 uM after 48 hrs by SRB assay; assay type: functional; conditions: KM12, 48 h, read-out: Activity
[12] = system: HL-60(TB); assay: Cytotoxicity against human HL-60(TB) cells assessed as cell growth at 10 uM after 48 hrs by SRB assay; assay type: functional; conditions: HL-60, 48 h, read-out: Activity
Method in brief: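 NCI 60-cell panel first-stage screen at a single dose in the HL-60(TB) leukemia line. Cellular protein was measured by sulforhodamine B colorimetry after 48 h of drug exposure. Growth was referenced to a time-zero cell control and to plates not exposed to drug.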

[13] = system: SK-MEL-5; assay: Cytotoxicity against human SK-MEL-5 cells assessed as cell growth at 10 uM after 48 hrs by SRB assay; assay type: functional; conditions: SK-MEL-5, 48 h, read-out: Activity; method in brief: as §1
[14] = system: UACC-62; assay: Cytotoxicity against human UACC62 cells assessed as cell growth at 10 uM after 48 hrs by SRB assay; assay type: functional; conditions: UACC-62, 48 h, read-out: Activity; method in brief: as §3
[15] = Cytotoxicity against human UO31 cells assessed as cell growth at 10 uM after 48 hrs by SRB assay; assay type: functional; conditions: UO-31, 48 h, read-out: Activity; method in brief: as §3
[16] = system: HCT-116; assay: Cytotoxicity against human HCT116 cells assessed as cell growth at 10 uM after 48 hrs by SRB assay; assay type: functional; conditions: HCT-116, 48 h, read-out: Activity
[17] = system: SNB-75; assay: Cytotoxicity against human SNB75 cells assessed as cell growth at 10 uM after 48 hrs by SRB assay; assay type: functional; conditions: SNB-75, 48 h, read-out: Activity; method in brief: as §3
[18] = system: ACHN; assay: Cytotoxicity against human ACHN cells assessed as cell growth at 10 uM after 48 hrs by SRB assay; assay type: functional; conditions: read-out: Activity
[19] = Cytotoxicity against human H1299 cells assessed as cell viability at 1 uM after 48 hrs by MTT assay; assay type: functional; conditions: NCI-H1299, 48 h, read-out: Activity
Method in brief: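 About 2×10³ H1299 cells per well were grown for 24 h at 37 °C in 5% CO2. Compound was dissolved in DMSO immediately before use, diluted in complete medium and left on cells for 48 h. MTT was then added for 4 h at 37 °C, followed by SDS/DMF lysis buffer for 16 h at 37 °C. Absorbance was read at 550 nm.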

[20] = system: NCI-H23; assay: Cytotoxicity against human NCI-H23 cells assessed as cell growth at 10 uM after 48 hrs by SRB assay; assay type: functional; conditions: NCI-H23, 48 h, read-out: Activity; method in brief: as §1
[21] = system: OVCAR-8; assay: Cytotoxicity against human OVCAR8 cells assessed as cell growth at 10 uM after 48 hrs by SRB assay; assay type: functional; conditions: OVCAR-8, 48 h, read-out: Activity; method in brief: as §1
[22] = system: A549; assay: Cytotoxicity against human A549 cells assessed as cell growth at 10 uM after 48 hrs by SRB assay; assay type: functional; conditions: A549, 48 h, read-out: Activity
[23] = system: NCI-H226; assay: Cytotoxicity against human NCI-H226 cells assessed as cell growth at 10 uM after 48 hrs by SRB assay; assay type: functional; conditions: NCI-H226, 48 h, read-out: Activity; method in brief: as §1
[24] = target: Telomerase reverse transcriptase (Homo sapiens) (UniProt O14746); assay: Inhibition of human tert transcriptional activity assessed as SEAP activity at 100 uM after 24 hrs by SEAP reporter assay; design: scale not given: the % may be the effect or the level left
Method in brief: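 Reporter assay for hTERT transcriptional activity using secreted alkaline phosphatase. About 2 × 10³ cells per well were grown for 24 h at 37 °C, then given fresh medium. Buffer was added to the medium: 2 M diethanolamine, 1 mM MgCl2 and 20 mM L-homoarginine. p-Nitrophenyl phosphate was added to 12 mM final. The rate of absorbance increase was read at 405 nm.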

[25] = system: SF-268; assay: Cytotoxicity against human SF268 cells assessed as cell growth at 10 uM after 48 hrs by SRB assay; assay type: functional; conditions: SF-268, 48 h, read-out: Activity; method in brief: as §1
[26] = system: SR; assay: Cytotoxicity against human SR cells assessed as cell growth at 10 uM after 48 hrs by SRB assay; assay type: functional; conditions: read-out: Activity; method in brief: as §3
[27] = system: Malme-3M; assay: Cytotoxicity against human MALME-3M cells assessed as cell growth at 10 uM after 48 hrs by SRB assay; assay type: functional; conditions: read-out: Activity
[28] = system: MOLT-4; assay: Cytotoxicity against human MOLT4 cells assessed as cell growth at 10 uM after 48 hrs by SRB assay; assay type: functional; conditions: MOLT-4, 48 h, read-out: Activity; method in brief: as §1
[29] = system: BT-549; assay: Cytotoxicity against human BT549 cells assessed as cell growth at 10 uM after 48 hrs by SRB assay; assay type: functional; conditions: BT-549, 48 h, read-out: Activity; method in brief: as §2

Telomerase reverse transcriptase (Homo sapiens), sequence (O14746 whole entry): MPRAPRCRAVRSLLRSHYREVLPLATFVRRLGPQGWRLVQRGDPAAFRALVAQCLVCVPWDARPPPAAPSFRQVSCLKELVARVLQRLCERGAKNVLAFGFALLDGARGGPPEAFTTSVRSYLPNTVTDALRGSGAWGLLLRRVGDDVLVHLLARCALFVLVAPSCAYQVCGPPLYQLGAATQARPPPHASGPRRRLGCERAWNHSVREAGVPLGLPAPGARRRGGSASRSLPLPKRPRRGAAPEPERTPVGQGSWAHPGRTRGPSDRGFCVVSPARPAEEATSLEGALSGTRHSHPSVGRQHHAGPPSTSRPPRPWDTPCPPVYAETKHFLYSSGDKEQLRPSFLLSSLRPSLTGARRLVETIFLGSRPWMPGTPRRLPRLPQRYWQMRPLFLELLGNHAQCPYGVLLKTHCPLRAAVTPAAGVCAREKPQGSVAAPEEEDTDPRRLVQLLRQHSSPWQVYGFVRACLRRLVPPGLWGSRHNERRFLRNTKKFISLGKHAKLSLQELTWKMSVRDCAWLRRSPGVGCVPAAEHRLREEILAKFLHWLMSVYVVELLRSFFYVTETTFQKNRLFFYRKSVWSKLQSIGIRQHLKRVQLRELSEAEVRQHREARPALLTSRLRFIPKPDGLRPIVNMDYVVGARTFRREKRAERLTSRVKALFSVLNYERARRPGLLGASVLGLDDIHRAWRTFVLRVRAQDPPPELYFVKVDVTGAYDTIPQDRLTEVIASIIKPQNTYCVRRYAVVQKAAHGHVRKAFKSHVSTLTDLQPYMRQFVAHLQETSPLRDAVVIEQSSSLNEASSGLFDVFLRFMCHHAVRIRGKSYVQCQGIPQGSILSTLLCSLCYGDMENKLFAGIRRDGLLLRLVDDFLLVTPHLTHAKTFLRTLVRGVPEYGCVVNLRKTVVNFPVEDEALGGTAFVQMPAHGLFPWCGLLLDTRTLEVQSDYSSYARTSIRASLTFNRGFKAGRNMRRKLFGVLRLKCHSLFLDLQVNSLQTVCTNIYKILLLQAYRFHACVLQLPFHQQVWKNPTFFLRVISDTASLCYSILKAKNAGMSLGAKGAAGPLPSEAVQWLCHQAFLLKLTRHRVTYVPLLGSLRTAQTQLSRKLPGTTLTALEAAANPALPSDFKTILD

Compound | growth at 10 µM [1] | growth at 10 µM [2] | growth at 10 µM [3] | growth at 10 µM [4] | growth at 10 µM [5] | growth at 10 µM [6] | growth at 10 µM [7] | growth at 10 µM [8] | growth at 10 µM [9] | growth at 10 µM [10] | growth at 10 µM [11] | growth at 10 µM [12] | growth at 10 µM [13] | growth at 10 µM [14] | growth at 10 µM [15] | growth at 10 µM [16] | growth at 10 µM [17] | growth at 10 µM [18] | viability at 1 µM [19] | growth at 10 µM [20] | also measured
CCCSc1nc2ccc3c(c2[nH]1)C(=O)c1ccccc1C3=O | 79.3% | 53.7% | 69.3% | 92% | 37.2% | 26.4% | 59.1% | 104% | 71.8% | 90% | 55.2% | 74.2% | 78.5% | 51.1% | 24.5% | 47.7% | -9.55% | 27.2% | 91% | 69.8% | growth at 10 µM [21]: 44.7%; growth at 10 µM [22]: 59.1%; growth at 10 µM [23]: 50.2%; Activity [24]: 33%; growth at 10 µM [25]: 47.8%; growth at 10 µM [26]: 71%; growth at 10 µM [27]: 88.2%; growth at 10 µM [28]: 68.1%; growth at 10 µM [29]: 76%
O=C1c2ccccc2C(=O)c2c1ccc1nc3n(c21)CCS3 | 99.9% | 62.3% | 68.8% | 74.5% | 78.6% | 94% | 85.3% | 69.3% | 71.7% | 78.5% | 84.9% | 78.8% | 65.9% | 73.1% | 45.8% | 68.4% | 95.6% | 59.4% | 115% | 84.3% | growth at 10 µM [21]: 75.4%; growth at 10 µM [22]: 81.2%; growth at 10 µM [23]: 80.5%; Activity [24]: 48%; growth at 10 µM [25]: 56.1%; growth at 10 µM [26]: 60.6%; growth at 10 µM [27]: 87.6%; growth at 10 µM [28]: 58.4%; growth at 10 µM [29]: 87.9%
O=C1c2ccccc2C(=O)c2c1ccc1nc(SCCN3CCCC3)[nH]c21 | 107% | 23.2% | 17.9% | 60.5% | 76.9% | 63.5% | 73.7% | 22.8% | -60.2% | 70.9% | 19.6% | 37.4% | 78.5% | 81% | 21.2% | 38.8% | 81.8% | 34.6% | 90% | 66.9% | growth at 10 µM [21]: 49.4%; growth at 10 µM [22]: 35.5%; growth at 10 µM [23]: 88.1%; Activity [24]: 36%; growth at 10 µM [25]: 42%; growth at 10 µM [26]: 20.2%; growth at 10 µM [27]: 112%; growth at 10 µM [28]: 30.9%; growth at 10 µM [29]: 78.6%
